# Source: PubChem BioAssay (several laboratories)
# Sampled rows, rich in hits. Any-hit rate of the full collection: about 3.9%.
# CHOP inhibitor: inhibitors of CHOP induction in ER stress response | CHO-K1 CHOP-promoter luciferase, tunicamycin-induced, 15-18 h | inhibition, % at 10 µM | 3.8% of 220,000 active;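 active means compounds that reduced the stress-induced luciferase reporter signal by more than about 70% of percent inhibition, limit read from the data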;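 further: 0% = tunicamycin plus vehicle and 100% = wells without tunicamycin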
# CHOP UPR activ: apoptotic UPR (CHOP) activation; CHO-CHOP luciferase reporter, luminescence; percent of tunicamycin response over DMSO baseline; activation, % at 10 µM; 0.34% of 330,000 active;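 active means at 10 µM dose, activation of 40% or more, normalized to positive control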;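 further: 100% = tunicamycin at 10 µg/mL and 0% = DMSO alone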
#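 Assay system: CHO-CHOP cells, stable luciferase reporter of PERK-eIF2a-CHOP signalling / Buffer or medium: F12 plus 10% serum / Compound dosing: one dose, 10 µM in 0.5% DMSO / Times: 6 h compound treatment, 37 °C / Technique: luciferase luminescence / Read-out: % reporter activation, DMSO baseline versus tunicamycin full activation / Benchmarks: tunicamycin and DMSO controls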
# Gli-Sufu block: Gli-Sufu pathway antagonism. AID 588413. 0.74% of 340,000 active. inhibition, % at 5 µM. Sufu-KO-LIGHT fibroblasts, Gli luciferase reporter luminescence;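 active means inhibition above about 55%, limit read from the data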;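 further: 0% = DMSO-treated cells and 100% = wells with medium but no cells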
# Jurkat NFkB inh: inhibitors of the PMA/ionomycin-induced NF-kB reporter in Jurkat cells | AID 435003 | PMA/ionomycin-induced NF-kB luciferase reporter, luminescence | 0.53% of 330,000 active | inhibition, % at 4 µM; in the data active means inhibition above about 50%
# UPR XBP1 act: adaptive UPR (XBP1) activation | 0.33% of 330,000 active | activation, % at 20 µM | CHO-XBP1 luciferase reporter, IRE1-XBP1 UPR activation, luminescence; percent of tunicamycin response, DMSO as zero;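 active means versus positive control, 20 µM dose yields 30% or more activation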;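 further: 100% = tunicamycin at 10 µg/mL and 0% = DMSO only wells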
#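 Material: CHO cell line with stable XBP1 luciferase reporter; schedule: 16-18 h cell attachment at 37 °C, then 6 h compound exposure; signal: glow luminescence from Steady-Glo reagent; medium: serum-containing F12 medium, 10% FBS; benchmarks: tunicamycin 10 µg/mL and vehicle-only wells; read-out: percent activation relative to tunicamycin reference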
# 697 NFkB inh: inhibitors of the PMA/ionomycin-induced NF-kB reporter in 697 B cells; 697 B-cell NF-kB luciferase reporter, 16 h; 0.33% of 330,000 active; inhibition, % at 4 µM; in the data active means inhibition above about 35%
# Active calls of the source: *; · = not tested or not shown.
SMILES,CHOP inhibitor,CHOP UPR activ,Gli-Sufu block,Jurkat NFkB inh,UPR XBP1 act,697 NFkB inh
N#Cc1ccsc1NC(=O)c1cccc(-n2cnnn2)c1,·,0.7,-17.2,-14.4,-1.1,-5.7
COc1cc(/C=C/c2ccc3cccc(O)c3n2)cc(Br)c1OC,·,21.4,-23.0,6.6,119.8*,-202.1
Cc1cc(C(=O)N2CCc3c([nH]c4ccccc34)C2c2cccc(Cl)c2)nn1C (centres undefined),92.5*,2.9,-6.2,11.9,-1.6,4.0
COc1nc(N(C)S(=O)(=O)c2ccc(C)cc2)nc(C)c1Cl,83.3*,10.8,13.4,-1.6,0.6,-24.5
C=CCn1c(COc2ccccc2)nnc1SCc1ccc(C#N)cc1,-23.9,0.5,0.7,23.0,-2.9,1.8
Cn1c2ccccc2c(=O)c2c(=O)n(Cc3ccco3)c(-c3ccc(C(C)(C)C)cc3)nc21,89.3*,2.9,·,9.9,-0.2,14.8
COc1ccc(/C=N/N2CCN(C3c4ccccc4-c4ccccc43)CC2)cc1O,91.7*,2.6,7.3,-4.8,-1.6,-33.8
CCCCCc1cc(=O)oc2c(C(CCN3CCCC3)c3cc(OC)c(OC)c(OC)c3)c(OC)cc(OC)c12 (centres undefined),43.9,8.9,11.5,33.5,2.2,1.1
C/C(=N/NC(=O)CNc1ccc(Cl)cc1C)c1ccc(C)cc1,86.9*,-1.6,9.7,21.2,0.7,-1.0
c1csc(-c2ccc3ccccc3n2)c1,-8.2,2.8,-38.0,-60.3,5.5,-48.2
Cc1ccccc1OCc1nc2ccccc2c(=O)n1/N=C/c1cn[nH]c1-c1ccc(Br)cc1,21.3,1.6,0.9,7.4,4.1,-14.6
COC(=O)c1cccc(-n2c(=O)n(Cc3ccccc3)c(=O)c3[nH]cnc32)c1C,·,0.1,4.5,13.6,-2.2,9.2
CCOc1cc([C@@H]2C[C@H]3CN(c4ccccc4)C(=O)[C@]34CCCN24)ccc1OC,84.2*,0.4,-3.0,20.0,-4.2,2.9
CN(CCOc1ccc(C[C@H](Nc2ccccc2C(=O)c2ccccc2)C(=O)O)cc1)c1ccccn1,6.8,·,·,·,·,·
O=c1cc(-c2ccccc2)nc(N2CCN(Cc3ccc4c(c3)OCO4)CC2)[nH]1,70.7*,0.2,-3.7,-6.4,-1.8,-12.4
CCN(CC)c1ccc(C(=C2C=CC(=[N+](CC)CC)C=C2)c2ccc(N(CC)CC)cc2)cc1,·,·,87.2*,·,·,·
COc1cccc(C(=O)Nc2ccc3[nH]ncc3c2)c1,·,2.3,-63.6,-69.8,-5.8,-45.3
Cc1ccccc1NC(c1cccc(Cl)c1)c1nnnn1C1CCCCC1 (centres undefined),86.9*,-1.0,-14.1,-8.7,3.0,-5.7
O=C(COc1cc(F)ccc1[N+](=O)[O-])Nc1ccc(N2CCCCC2)cc1,·,1.1,-8.7,-14.3,-1.0,-17.4
O=C(NC1CCCCC1)N1CCSC1=Nc1ccccc1,89.0*,-0.6,35.1,6.2,-2.1,-23.5
O=C(Nc1ccc2oc(-c3ccccc3)nc2c1)c1ccccc1F,-6.9,4.8,-81.6,-109.6,3.5,-113.9
CN(c1nc2ccccc2[nH]c1=O)C1CCCCC1,·,4.4,56.7*,0.4,-3.6,-13.0
O=C(CC1CCCCC1)N1CCC(c2nc(-c3ccc(S(=O)(=O)N4CCCC4)cc3)no2)CC1,95.1*,-1.1,9.3,32.0,-5.1,-16.6
Cc1cccc(N/C=C/C(=O)c2ccc(Cl)cc2)c1,·,5.7,-125.2,-136.4,0.1,-154.0
Cn1c(SCc2cccc([N+](=O)[O-])c2)nc2c(c1=O)SCC2,75.2*,-1.1,23.4,12.7,-2.1,-19.6
SMILES,CHOP inhibitor,CHOP UPR activ,Gli-Sufu block,Jurkat NFkB inh,UPR XBP1 act,697 NFkB inh
S=C(NCc1ccccn1)NN=Cc1ccccn1,·,·,73.5*,·,·,·
O=C1C2C3C=CC(C3)C2C(=O)N1c1cccc(-c2nc3ccccc3o2)c1 (centres undefined),26.0,-0.7,15.5,1.0,7.1,-5.2
COc1ccc(NC(=O)COC(=O)C2CC(=O)N(c3ccc(C)cc3)C2)cc1 (centres undefined),·,0.4,-17.0,-47.7,-5.7,-27.6
COc1ccc(Cn2c(O)c(C=Nc3ccc(O)cc3)c3ccccc3c2=O)cc1,85.4*,-1.6,7.1,-4.4,1.3,-0.3
CCOC(=O)c1[nH]cnc1N=Nc1c(O)ccc2ccccc12,45.3,·,57.3*,·,·,·
CCOc1ccc(NC(=O)CN(C)C(=O)c2c(C)nn(Cc3ccccc3Cl)c2C)cc1OCC,·,·,-2.9,·,·,·
O=C(Cc1ccccc1Cl)Nc1cccc(S(=O)(=O)N2CCCCCC2)c1,·,-0.6,-9.3,-15.4,-2.7,-4.3
NC(=O)COC(=O)c1ccc(Cl)c(S(=O)(=O)N(Cc2ccccc2)c2ccc(Cl)cc2)c1,84.5*,-1.5,-6.8,0.7,-1.2,11.1
O=C(O)CC/C(=C\c1ccc(N2CCCC2)c([N+](=O)[O-])c1)c1nc2ccccc2s1,95.4*,-1.8,-2.3,-8.9,-2.0,-9.5
O=C(Nc1ccccc1Oc1ccccc1)c1ccc(Br)o1,86.2*,1.6,3.9,-12.5,0.4,-14.8
Cc1ccc(-c2cc(C(=O)OCC(=O)Nc3cc(C)on3)c3ccccc3n2)c(C)c1,89.4*,-0.1,1.7,9.0,-0.7,19.1
O=C(C1CCN(c2ncnc3c2nc2n3CCCCC2)CC1)N1CCN(c2cccc(Cl)c2)CC1,·,10.9,55.6*,1.4,-1.3,-90.5
Cc1cccc(NC(=O)CNc2cc(C)ccc2C)c1,77.3*,2.6,12.0,-25.3,0.1,-4.8
O=C(NC(NC(=S)Nc1c(Cl)cc(Cl)cc1Cl)C(Cl)(Cl)Cl)OCc1ccccc1 (centres undefined),88.3*,1.6,14.0,-9.1,13.7,-8.4
CCOC(=O)c1c(NC(=O)COC(=O)CCCOc2ccc(OC)cc2)sc(C(=O)N(C)C)c1C,·,·,-30.6,·,·,·
CC(=O)C1CCC2C3CCC4CC(=O)CCC4(C)C3C(C)(O)CC12C (centres undefined),·,·,1.1,·,·,·
CCCCN(C(=O)c1cccc(-n2cccc2)c1)c1c(N)n(Cc2ccccc2)c(=O)[nH]c1=O,·,2.1,·,-7.6,-2.3,3.7
Nc1nc(Nc2cccc(Cl)c2)nc(NCc2ccco2)c1[N+](=O)[O-],-0.2,5.8,11.4,-68.7,7.8,-90.6
CCCn1c(N)c(C(=O)CSc2nnc(N)s2)c(=O)[nH]c1=O,·,-1.4,-23.2,-13.2,-3.0,10.3
CCOC(=O)C1CCCN(S(=O)(=O)c2ccc(F)c(C(=O)Nc3ccc(F)c(F)c3)c2)C1 (centres undefined),76.3*,-0.4,1.6,0.1,-1.3,12.0
CCN1C(=O)C(CC(=O)Nc2ccc(F)cc2)N(CCc2ccc(OC)cc2)C1=S (centres undefined),93.2*,-1.1,3.3,7.1,-2.0,10.6
C=C(C)C1CCC2(C(=O)O)CCC3(C)C(CCC4C5(C)C(C=O)C(O)C(C)(C)C5CCC43C)C12 (centres undefined),84.9*,-0.2,-1.8,1.6,2.3,-6.3
